According to ChEMBL document CHEMBL1152392, “Discovery and optimization of a novel Neuromedin B receptor antagonist” (Bioorg Med Chem Lett, 2009):

Each compound was assayed on HeLa (assay: Cytotoxicity against human HeLa cells after 72 hrs by alamar blue assay). Conditions: not given.
Assay type: cell-based
How it was run: (§1)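 HeLa cells were seeded at 5k per well. Compounds were tested as a 9-point threefold dilution series, with triplicate readings at 0 and 72 h. At each time point Alamar Blue was added for 3 h at 37 °C and fluorescence was read. Relative growth was compared to a DMSO control well for each compound.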
For Cc1ccc2c(c1)NC(c1ccccc1C(F)(F)F)C1=C(CC3(CCCC3)CC1=O)N2 (single isomer, unassigned; (+)), the IC50 was > 50000 nM.

The compounds below were run against T1, Neuromedin-B receptor (Homo sapiens, UniProt P28336) (assay: Displacement of [125I]-(D-Tyr0)NMB from human neuromedin B receptor transfected in HEK293 cells). Conditions: not given.
T1 sequence (P28336 whole entry): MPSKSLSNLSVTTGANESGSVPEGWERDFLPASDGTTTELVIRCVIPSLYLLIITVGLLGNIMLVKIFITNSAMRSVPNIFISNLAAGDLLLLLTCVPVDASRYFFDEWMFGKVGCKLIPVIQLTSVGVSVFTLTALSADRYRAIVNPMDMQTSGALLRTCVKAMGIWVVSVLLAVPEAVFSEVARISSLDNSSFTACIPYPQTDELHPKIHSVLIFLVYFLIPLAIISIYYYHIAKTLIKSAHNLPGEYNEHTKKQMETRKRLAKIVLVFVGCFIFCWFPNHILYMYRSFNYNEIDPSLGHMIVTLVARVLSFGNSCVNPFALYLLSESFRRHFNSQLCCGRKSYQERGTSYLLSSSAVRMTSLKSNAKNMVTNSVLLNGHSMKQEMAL
Assay type: cell-based
How it was run: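 Whole-cell competition binding used 1 × 10⁶ HEK293 cells stably transfected with hNMBR, with 150 pM ¹²⁵I-[D-Tyr0]NMB (2200 Ci/mmol), in DMEM for 1 h at room temperature. Bound ligand was separated by filtration and total bound counts were measured. Day-to-day standard error was <30%; well-to-well variability was <10%.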
In the case of CC1(C)CC(=O)C2=C(C1)Nc1ccc(Cl)cc1NC2c1c(F)cccc1Cl (configuration not stated), the IC50 is reported as 860 nM.
Cc1ccc2c(c1)NC(c1ccccc1Cl)C1=C(CC3(CCCC3)CC1=O)N2 (configuration not stated) was tested, and the IC50 was 240 nM.
For Cc1ccc2c(c1)NC(c1ccccc1C(F)(F)F)C1=C(CC3(CCCC3)CC1=O)N2 (single isomer, unassigned; (-)), the IC50 was > 10000 nM.
CC1(C)CC(=O)C2=C(C1)Nc1ccc(O)cc1NC2c1c(F)cccc1Cl (configuration not stated) gave an IC50 of 10000 nM.
For CC1(C)CC(=O)C2=C(C1)Nc1ccc(C(F)(F)F)cc1NC2c1c(F)cccc1Cl (configuration not stated), the IC50 was 370 nM.
Work on CC1(C)CC(=O)C2=C(C1)Nc1ccc(OC(F)(F)F)cc1NC2c1c(F)cccc1Cl (configuration not stated) yielded an IC50 of 1300 nM.
With Cc1ccc2c(c1)NC(c1c(F)cccc1Cl)C1=C(CC(C)(C)CC1=O)N2 (configuration not stated) the IC50 was 300 nM.
Cc1ccc2c(c1)NC(c1c(F)cccc1Cl)C1=C(CC(c3ccco3)CC1=O)N2 (configuration not stated) was tested, and the IC50 was 3000 nM.
Cc1ccc2c(c1)NC(c1ccccc1Cl)C1=C(CC(C)(C)CC1=O)N2 (configuration not stated) gave an IC50 of 280 nM.
With Cc1ccc2c(c1)NC(c1ccccc1)C1=C(CC(C)(C)CC1=O)N2 (configuration not stated) the IC50 was 6900 nM.
Compound CSc1ccccc1C1Nc2cc(C)ccc2NC2=C1C(=O)CC(C)(C)C2 (configuration not stated) has an IC50 of 200 nM.
For Cc1ccc2c(c1)NC(c1c(F)cccc1F)C1=C(CC(C)(C)CC1=O)N2 (configuration not stated), the IC50 was 2500 nM.
In the case of CC1(C)CC(=O)C2=C(C1)Nc1ccc(C#N)cc1NC2c1c(F)cccc1Cl (configuration not stated), the IC50 is reported as 1300 nM.
For Cc1ccc2c(c1)N(C)C(c1c(F)cccc1Cl)C1=C(CC(C)(C)CC1=O)N2 (configuration not stated), the IC50 was 170 nM.
In the case of Cc1ccc2c(c1)NC(c1c(F)cccc1Cl)C1=C(CC(C)CC1=O)N2 (configuration not stated), the IC50 is reported as 450 nM.
Compound Cc1ccc2c(c1)NC(c1ccccc1[N+](=O)[O-])C1=C(CC(C)(C)CC1=O)N2 (configuration not stated) has an IC50 of 550 nM.
COc1ccc(C2CC(=O)C3=C(C2)Nc2ccc(C)cc2NC3c2c(F)cccc2Cl)cc1 (configuration not stated) was tested, and the IC50 was 2000 nM.
Compound Cc1ccc2c(c1)NC(c1ccccc1C(F)(F)F)C1=C(CC(C)(C)CC1=O)N2 (configuration not stated) has an IC50 of 250 nM.
Work on Cc1ccc2c(c1)NC(c1ccccc1C(F)(F)F)C1=C(CC3(CCCC3)CC1=O)N2 (stereo in doubt; 30) yielded an IC50 of 96 nM.
Cc1ccc2c(c1)NC(c1ccccc1F)C1=C(CC(C)(C)CC1=O)N2 (configuration not stated) was tested, and the IC50 was 1300 nM.
Work on COc1ccc2c(c1)NC(c1c(F)cccc1Cl)C1=C(CC(C)(C)CC1=O)N2 (configuration not stated) yielded an IC50 of 2200 nM.
Work on CCCCN1c2cc(C)ccc2NC2=C(C(=O)CC(C)(C)C2)C1c1c(F)cccc1Cl (configuration not stated) yielded an IC50 of 150 nM.
For Cc1ccc2c(c1)NC(c1ccccc1SC(F)(F)F)C1=C(CC3(CCCC3)CC1=O)N2 (configuration not stated), the IC50 was 640 nM.
In the case of Cc1ccc2c(c1)NC(c1c(F)cccc1C(F)(F)F)C1=C(CC3(CCCC3)CC1=O)N2 (configuration not stated), the IC50 is reported as 540 nM.
In the case of Cc1ccc2c(c1)NC(c1c(F)cccc1Cl)C1=C(CC3(CCCC3)CC1=O)N2 (configuration not stated), the IC50 is reported as 280 nM.
With Cc1ccc2c(c1)NC(c1c(F)cccc1Cl)C1=C(CC(c3ccc(N(C)C)cc3)CC1=O)N2 (configuration not stated) the IC50 was 5400 nM.
Work on Cc1ccc2c(c1)NC(c1ccccc1C(F)(F)F)C1=C(CC3(CCCC3)CC1=O)N2 (single isomer, unassigned; (+)) yielded an IC50 of 30 nM.
For CCN1c2cc(C)ccc2NC2=C(C(=O)CC(C)(C)C2)C1c1c(F)cccc1Cl (configuration not stated), the IC50 was 180 nM.
Compound COc1ccccc1C1Nc2cc(C)ccc2NC2=C1C(=O)CC(C)(C)C2 (configuration not stated) has an IC50 of 1100 nM.
CSc1ccccc1C1Nc2cc(C)ccc2NC2=C1C(=O)CC1(CCCC1)C2 (configuration not stated) showed an IC50 of 250 nM.
Compound Cc1ccc2c(c1)NC(c1c(F)cccc1Cl)C1=C(CC(C)(C)CC1=O)N2C (configuration not stated) has an IC50 of 10000 nM.
In the case of Cc1ccc2c(c1)NC(c1c(F)cccc1Cl)C1=C(CCC1=O)N2 (configuration not stated), the IC50 is reported as 10000 nM.
CC1(C)CC(=O)C2=C(C1)Nc1ccc(C(=O)O)cc1NC2c1c(F)cccc1Cl (configuration not stated) gave an IC50 of 10000 nM.
With CC1(C)CC(=O)C2=C(C1)Nc1ccc(C(N)=O)cc1NC2c1c(F)cccc1Cl (configuration not stated) the IC50 was 10000 nM.
Cc1ccc2c(c1)NC(c1c(F)cccc1Cl)C1=C(CCCC1=O)N2 (configuration not stated) showed an IC50 of 1400 nM.
Compound Cc1ccc2c(c1)NC(c1c(F)cccc1Cl)C1=C(CC(C(C)C)CC1=O)N2 (configuration not stated) has an IC50 of 810 nM.

These compounds were tested on HeLa (assay: Cytotoxicity against human HeLa cells up to 30 uM after 72 hrs by alamar blue assay). Conditions: not given.
Assay type: cell-based
How it was run: as §1
In the case of Cc1ccc2c(c1)NC(c1ccccc1C(F)(F)F)C1=C(CC3(CCCC3)CC1=O)N2 (single isomer, unassigned; (+)), the Activity is reported as “Non-toxic”.

These compounds were tested against Gastrin-releasing peptide receptor (Homo sapiens, UniProt P30550) (assay: Inhibition gastrin-releasing peptide receptor). Conditions: not given.
Gastrin-releasing peptide receptor, sequence (P30550 whole entry): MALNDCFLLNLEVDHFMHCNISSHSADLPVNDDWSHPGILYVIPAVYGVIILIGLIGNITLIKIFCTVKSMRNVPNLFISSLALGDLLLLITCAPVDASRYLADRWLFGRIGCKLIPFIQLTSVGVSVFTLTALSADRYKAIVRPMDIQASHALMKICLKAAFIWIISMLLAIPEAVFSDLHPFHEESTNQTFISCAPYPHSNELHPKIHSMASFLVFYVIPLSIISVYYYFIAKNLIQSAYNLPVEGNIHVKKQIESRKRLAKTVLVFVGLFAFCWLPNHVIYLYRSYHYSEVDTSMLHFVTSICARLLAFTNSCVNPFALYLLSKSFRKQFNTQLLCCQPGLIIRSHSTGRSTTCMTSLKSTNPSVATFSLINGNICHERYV
In the case of Cc1ccc2c(c1)NC(c1c(F)cccc1Cl)C1=C(CC(C)(C)CC1=O)N2 (configuration not stated), the IC50 is reported as > 10000 nM.

What follows are compounds tested against T1, Neuromedin-B receptor (assay: Antagonist activity at human neuromedin B receptor transfected in HEK293 cells assessed as inhibition of 1 nM neuromedin B-induced myo-[3H]inositol phosphate accumulation after 60 mins by scintillation proximity assay). Conditions: not given.
Assay type: functional, cell-based
How it was run: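 hNMBR-transfected HEK293 cells (2.5 × 10⁴ per well) were labelled overnight at 37 °C with myo-[³H]inositol in inositol-free DMEM with 25 mM Hepes and 10% dialyzed FBS. Compounds were added in inositol-free DMEM with 0.3% BSA and 10 mM LiCl for 60 min at 37 °C. Cells were lysed in 20 mM formic acid (2 h, 4 °C), and inositol phosphates were captured on RNA-binding SPA beads for 30 min.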
Cc1ccc2c(c1)NC(c1c(F)cccc1Cl)C1=C(CC(C)(C)CC1=O)N2 (configuration not stated) was tested, and the IC50 was 5500 nM.
Cc1ccc2c(c1)NC(c1ccccc1C(F)(F)F)C1=C(CC3(CCCC3)CC1=O)N2 (single isomer, unassigned; (+)) showed an IC50 of 580 nM.

What follows are compounds tested on HEK293 (assay: Cytotoxicity against HEK293 cells up to 30 uM after 72 hrs by alamar blue assay). Conditions: human, hek293, 72 h.
Assay type: cell-based
In the case of Cc1ccc2c(c1)NC(c1ccccc1C(F)(F)F)C1=C(CC3(CCCC3)CC1=O)N2 (single isomer, unassigned; (+)), the Activity is reported as “Non-toxic”.
